Test results: ChEMBL document CHEMBL1143679, “Anti-inflammatory thiazine alkaloids isolated from the New Zealand ascidian Aplidium sp.: inhibitors of the neutrophil respiratory burst in a model of gouty arthritis” (J Nat Prod, 2007)
Active and inactive are the calls of the source.

Key:
HL-60 = assay: Antiproliferative activity against human HL60 cells after 48 hrs by MTT assay; conditions: HL-60, 48 h
Neutrophil = assay: Inhibition of PMA-stimulated superoxide production in human neutrophils; format: functional, cell-based
In short: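 Neutrophils in HBSS, 1 × 10⁶ cells/well, preincubated 30 min with graded compound concentrations (HBSS, 1% v/v DMSO). WST-1 added (final 0.35 mM), then PMA (final 0.295 µM). Dye reduction read in real time at 450 nm for 20 min at 37 °C. Rate compared with buffer-treated cells; AI50 is the concentration giving 50% inhibition.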

Mus musculus [1] = assay: Inhibition of superoxide production in peritoneal neutrophils of C57BL/6 gouty mouse at 25.6 umol/kg, po after 4 hrs relative to monosodium urate; format: functional; conditions: C57BL/6, po
In short: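 Male C57BL/6 mice, 8–12 weeks, received MSU crystals (3 mg in 500 µL PBS pH 7.4) ip, with oral gavage of compound (25.6 µmol/kg) at the same time. PBS-gavaged controls; colchicine given sc at 5 µmol/kg. After 4 h, peritoneal lavage with heparinized PBS. Cells adjusted to 1 × 10⁶ neutrophils/mL; PMA-triggered WST-1 reduction measured per million neutrophils, relative to MSU-only mice.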

Mus musculus [2] = assay: Inhibition of urate-induced neutrophil recruitment into peritoneal cavity in mouse at 25 umol/kg; format: functional
In short: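 In the ip MSU (3 mg) mouse model with oral gavage dosing, peritoneal lavage was taken at 4 h. Total cells were counted. A cytocentrifuged aliquot was stained with Diff-Quick, and the neutrophil percentage was scored microscopically by standard histological criteria.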

[3] = Inhibition of superoxide production by xanthine/xanthine oxidase method; format: functional
In short: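 Cell-free enzyme assay. Graded compound dilutions were prepared in 0.1 M Tris pH 7.4, 0.2 mM EDTA, 1% v/v DMSO. Final WST-1 0.35 mM, xanthine 2.38 mM and xanthine oxidase 15 mU/mL. Absorbance at 450 nm was read in real time for 20 min at 37 °C. The rate was compared with buffer controls, and the 50% inhibitory concentration was reported.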

Row | SMILES | IC50 (HL-60) [µM] | IC50 (Neutrophil) [µM] | inhibition in vivo at 25.6 µmol/kg (Mus musculus [1]) [%] | inhibition in vivo at 25 µmol/kg (Mus musculus [2]) [%] | IC50 [3] [µM] | Activity (Mus musculus [2])
1 | COC(=O)c1ccc2cccc(O)c2n1 | 96.9 | 277 |  |  |  | 
2 | COC(=O)c1ccc2c(n1)C(=O)C1=C(C2=O)S(=O)(=O)CCN1 [ASCIDIATHIAZONE A METHYL ESTER] |  |  | 84 | 60 | 18.2 | 
3 | Oc1ncnc2[nH]ncc12 [ALLOPURINOL] |  |  |  |  | 42.2 | 
4 | CN(Cc1cnc2nc(N)nc(N)c2n1)c1ccc(C(=O)N[C@@H](CCC(=O)O)C(=O)O)cc1 [METHOTREXATE] | 0.00692 |  |  |  |  | 
5 | O=C(O)c1ccc2c(n1)C(=O)C1=C(NC=CS1(=O)=O)C2=O [ASCIDIATHIAZONE B] | 16.7 | 0.44 | 59 |  | 17.9 | inactive
6 | COC(=O)c1ccc2c(n1)C(=O)C=CC2=O | 4.11 | 1.75 |  |  |  | 
7 | O=C(O)c1ccc2c(n1)C(=O)C1=C(C2=O)S(=O)(=O)CCN1 [ACIDIATHIAZONE A] |  |  | 23 |  | 55.9 | inactive
